From article PMC6039301 (Journal of medicinal chemistry, 2017)
“Also recorded” adds a separate entry of the source.

Experiments:
[1] = tested on: ERα levels in MCF-7 breast cancer cells; assay: In-cell western assay for ERα level; assay type: cell-based; conditions: MCF-7, 3 μM, 24 h
Outline: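 MCF-7 cells seeded at 3000 cells/well, exposed to test compound at a single 3 μM concentration for 24 h. Cells fixed in 4% formaldehyde, permeabilized with 0.1% Triton X-100, blocked, then probed overnight at 4 °C with rabbit anti-ERα (HC-20). IRDye 800 secondary and Cell Tag 700 were used, with ERα signal normalized to Cell Tag. Reported as percent of vehicle; mean of ≥3 independent experiments.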

[2] = target: T1, full-length human estrogen receptor alpha (ERα) (Homo sapiens, UniProt P03372); conditions: cited from earlier work
T1 sequence (P03372 1-595): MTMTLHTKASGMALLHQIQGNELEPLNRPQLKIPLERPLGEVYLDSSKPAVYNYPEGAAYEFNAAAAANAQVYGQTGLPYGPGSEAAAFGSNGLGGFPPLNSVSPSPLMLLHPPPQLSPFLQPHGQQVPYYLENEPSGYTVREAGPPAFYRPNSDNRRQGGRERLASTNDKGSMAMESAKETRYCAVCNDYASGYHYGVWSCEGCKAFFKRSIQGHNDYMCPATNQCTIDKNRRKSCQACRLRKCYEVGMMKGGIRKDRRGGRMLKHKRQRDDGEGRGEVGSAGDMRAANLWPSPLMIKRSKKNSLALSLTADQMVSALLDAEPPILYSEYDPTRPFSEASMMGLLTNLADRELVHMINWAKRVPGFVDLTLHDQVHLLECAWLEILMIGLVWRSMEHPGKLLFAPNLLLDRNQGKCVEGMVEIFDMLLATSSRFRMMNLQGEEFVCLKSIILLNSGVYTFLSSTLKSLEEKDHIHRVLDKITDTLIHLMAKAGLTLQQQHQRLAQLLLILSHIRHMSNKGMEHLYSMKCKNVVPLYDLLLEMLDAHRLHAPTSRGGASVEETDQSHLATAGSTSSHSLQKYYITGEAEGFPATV

[3] = tested on: ER-positive MCF-7 breast cancer cells; assay: Cell proliferation assay; assay type: cell-based; conditions: for Cell proliferation (CP), percent of vehicle control (antiproliferative efficacy): MCF-7, 3 μM, 6 days, maximum suppression ca. 20%; for IC50: Homo sapiens, MCF7, read-out: IC50 antiproliferative activity
[4] = tested on: ERα levels; assay: Western blot analysis of ERα; assay type: cell-based; conditions: 3×10^−6 M, 24 h (Figure 6B)
Outline: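 Cells treated 24 h with test compound at 3×10−10, 3×10−8 or 3×10−6 M; E2 (1×10−8 M) and tamoxifen (3×10−6 M) were reference treatments. Whole-cell extracts made with protease and phosphatase inhibitors, separated on 10% SDS-PAGE and transferred to nitrocellulose. Probed for ERα (F10 antibody) and β-actin. Band levels expressed as percent of vehicle.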

Row | SMILES | ERα level, percent of vehicle control (ERα downregulating efficacy) [1] | Cell proliferation (CP), percent of vehicle control (antiproliferative efficacy) [3] | also measured
1 | CCCCOC(=O)/C=C/c1ccc(C(=C2C3CC4CC(C3)CC2C4)c2ccc(O)cc2)cc1 [Compound 9, Butyl (E)-3-(4-(((1r,3r,5R,7S)-Adamantan-2-ylidene)(4-hydroxyphenyl)methyl)phenyl) acrylate] | good to very good | – | –
2 | Oc1ccc(C(=C2C3CC4CC(C3)CC2C4)c2ccc(O)cc2)cc1 [parent bisphenolic adamantyl-core] | – | – | binding affinity for ERα, fold higher than that of estradiol (E2) [2]: ca. 3 fold; Ki ([2]; read-out: Ki for ERα, corresponds to the affinity relative to E2): 0.07 nM
3 | CCCCNC(=O)/C=C/c1ccc(C(=C2C3CC4CC(C3)CC2C4)c2ccc(O)cc2)cc1 [Compound 18, (E)-3-(4-(((1r,3r,5R,7S)-Adamantan-2-ylidene)(4-hydroxyphenyl)methyl)phenyl)-N-butylacrylamide] | good efficacies | good efficacies | –
4 | O=C(/C=C/c1ccc(C(=C2C3CC4CC(C3)CC2C4)c2ccc(O)cc2)cc1)NCC(F)(F)F [Compound 28, (E)-3-(4-(((1r,3r,5R,7S)-Adamantan-2-ylidene)(4-hydroxyphenyl)methyl)phenyl)-N-(2,2,2-trifluoroethyl)acrylamide] | Least good | Least good | –
5 | CCCCCC(=O)/C=C/c1ccc(C(=C2C3CC4CC(C3)CC2C4)c2ccc(O)cc2)cc1 [Compound 6, (E)-1-(4-(((1r,3r,5R,7S)-Adamantan-2-ylidene)(4-hydroxyphenyl)methyl)phenyl)oct-1-en-3-one] | some efficacy | some efficacy | –
6 | NCCNC(=O)/C=C/c1ccc(C(=C2C3CC4CC(C3)CC2C4)c2ccc(O)cc2)cc1 [Compound 24, (E)-3-(4-(((1r,3r,5R,7S)-Adamantan-2-ylidene)(4-hydroxyphenyl)methyl)phenyl)-N-(2-aminoethyl)acrylamide] | – | – | IC50 [3]: 10 nM
7 | N#C/C=C/c1ccc(C(=C2C3CC4CC(C3)CC2C4)c2ccc(O)cc2)cc1 [Compound 14, (E)-3-(4-(((1r,3r,5R,7S)-Adamantan-2-ylidene)(4-hydroxyphenyl)methyl)phenyl) acrylonitrile] | very effective | matching that of vehicle control; also recorded: no anti-proliferative activity | –
8 | O=C(/C=C/c1ccc(C(=C2C3CC4CC(C3)CC2C4)c2ccc(O)cc2)cc1)NCCCO [Compound 21, (E)-3-(4-(((1r,3r,5R,7S)-Adamantan-2-ylidene)(4-hydroxyphenyl)methyl)phenyl)-N-(3-hydroxypropyl)acrylamide] | good and similar to that of the parent 5; also recorded: comparable to that of fulvestrant | equivalent to that of the parent acid 5; also recorded: comparable to that of fulvestrant | IC50 [3]: 1.9 nM
9 | NCCCNC(=O)/C=C/c1ccc(C(=C2C3CC4CC(C3)CC2C4)c2ccc(O)cc2)cc1 [Compound 25, (E)-3-(4-(((1r,3r,5R,7S)-Adamantan-2-ylidene)(4-hydroxyphenyl)methyl)phenyl)-N-(3-aminopropyl)acrylamide] | good | – | –
10 | O=C(/C=C/c1ccc(C(=C2C3CC4CC(C3)CC2C4)c2ccc(O)cc2)cc1)N(CCO)CCO [Compound 31, (E)-3-(4-(((1r,3r,5R,7S)-Adamantan-2-ylidene)(4-hydroxyphenyl)methyl)phenyl)-N,N-bis(2-hydroxyethyl)acrylamide] | relatively unimpressive | relatively unimpressive | –
11 | O=C(/C=C/c1ccc(C(=C2C3CC4CC(C3)CC2C4)c2ccc(O)cc2)cc1)NCCCCCO [Compound 23, (E)-3-(4-(((1r,3r,5R,7S)-Adamantan-2-ylidene)(4-hydroxyphenyl)methyl)phenyl)-N-(5-hydroxypentyl)acrylamide] | good and similar to that of the parent 5 | equivalent to that of the parent acid 5 | IC50 [3]: 10 nM
12 | C[C@]12CC[C@@H]3c4ccc(O)cc4C[C@@H](CCCCCCCCC[S+]([O-])CCCC(F)(F)C(F)(F)F)[C@H]3[C@@H]1CC[C@@H]2O (some centres unmarked) [Fulvestrant, fulvestrant, reference compound] | 20% | – | –
13 | CC/C(=C(\c1ccc(O)cc1)c1ccc(OCCN(C)C)cc1)c1ccccc1 [hydroxytamoxifen, 4-hydroxytamoxifen] | – | – | effect on cellular ERα level (Western blot) [4]: upregulate ERα levels
14 | O=C(O)/C=C/c1ccc(C(=C2C3CC4CC(C3)CC2C4)c2ccc(O)cc2)cc1 [Compound 5, (E)-3-(4-(((1r,3r,5R,7S)-Adamantan-2-ylidene)(4-hydroxyphenyl)methyl)phenyl)acrylic acid] | – | – | IC50 [3]: 31 nM
15 | O=C(/C=C/c1ccc(C(=C2C3CC4CC(C3)CC2C4)c2ccc(O)cc2)cc1)OCCCCO [Compound 13, 4-Hydroxybutyl (E)-3-(4-(((1r,3r,5R,7S)-Adamantan-2-ylidene)(4-hydroxyphenyl)methyl)phenyl)acrylate] | good to very good | – | –
16 | CCCCN(C)C(=O)/C=C/c1ccc(C(=C2C3CC4CC(C3)CC2C4)c2ccc(O)cc2)cc1 [Compound 29, (E)-3-(4-(((1r,3r,5R,7S)-Adamantan-2-ylidene)(4-hydroxyphenyl)methyl)phenyl)-N-butyl-N-methylacrylamide] | very poor efficacies | very poor efficacies | –
17 | NCCCCNC(=O)/C=C/c1ccc(C(=C2C3CC4CC(C3)CC2C4)c2ccc(O)cc2)cc1 [Compound 26, (E)-3-(4-(((1r,3r,5R,7S)-Adamantan-2-ylidene)(4-hydroxyphenyl)methyl)phenyl)-N-(4-aminobutyl)acrylamide] | good | – | –
18 | COC(=O)/C=C/c1ccc(C(=C2C3CC4CC(C3)CC2C4)c2ccc(O)cc2)cc1 [Compound 7, Methyl (E)-3-(4-(((1r,3r,5R,7S)-Adamantan-2-ylidene)(4-hydroxyphenyl)methyl)phenyl) acrylate] | – | no anti-proliferative activity | –
19 | NC(=O)/C=C/c1ccc(C(=C2C3CC4CC(C3)CC2C4)c2ccc(O)cc2)cc1 [Compound 16, (E)-3-(4-(((1r,3r,5R,7S)-Adamantan-2-ylidene)(4-hydroxyphenyl)methyl)phenyl)acrylamide] | Least good | Least good | –
20 | CC(C)CCCCCOC(=O)/C=C/c1ccc(C(=C2C3CC4CC(C3)CC2C4)c2ccc(O)cc2)cc1 [Compound 10, 6-Methylheptyl (E)-3-(4-(((1r,3r,5R,7S)-Adamantan-2-ylidene)(4-hydroxyphenyl)methyl)phenyl)acrylate] | good to very good | no anti-proliferative activity | –
21 | O=C(/C=C/c1ccc(C(=C2C3CC4CC(C3)CC2C4)c2ccc(O)cc2)cc1)NCCO [Compound 20, (E)-3-(4-(((1r,3r,5R,7S)-Adamantan-2-ylidene)(4-hydroxyphenyl)methyl)phenyl)-N-(2-hydroxyethyl)acrylamide] | impressive efficacies | impressive efficacies | IC50 [3]: 2.4 nM
22 | CCCNS(=O)(=O)/C=C/c1ccc(C(=C2C3CC4CC(C3)CC2C4)c2ccc(O)cc2)cc1 [Compound 15, (E)-2-(4-(((1r,3r,5R,7S)-Adamantan-2-ylidene)(4-hydroxyphenyl)methyl)phenyl)-N-propylethene-1-sulfonamide] | only modest | only modest | –
